Calls of active or inactive are those of the source. No cut-off for these calls is given here.
Legend:
[1] = biological target: T1, cGMP-specific 3',5'-cyclic phosphodiesterase (Homo sapiens, UniProt O76074); assay: Inhibition of human recombinant PDE5A1 expressed in COS7 cells; assay type: cell-based, COS-7
[2] = biological target: T2, Cone cGMP-specific 3',5'-cyclic phosphodiesterase subunit alpha' (Homo sapiens, UniProt P51160); assay: Inhibition of human PDE6C
[3] = species on record: Homo sapiens; assay: Selectivity ratio of IC50 for human PDE6C to IC50 for human PDE5A1
Procedure, shortened: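 PDE6C IC50 divided by PDE5A1 IC50. PDE6C assayed as for PDE5A1 (modified Kincaid–Manganiello method, 0.5 U enzyme/sample). PDE5A1 was full-length human recombinant enzyme expressed in COS-7 cells. IC50s from sigmoidal curve fits. Mean ± SD of at least two experiments in triplicate.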

[4] = biological target: T2, Cone cGMP-specific 3',5'-cyclic phosphodiesterase subunit alpha'; assay: Inhibition of human PDE6C at 10 uM; conditions: in the assay text read “at 10-fold PDE5A1 IC50” for “at 10 uM”
Procedure, shortened: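 Human PDE6C run under the same conditions as the PDE5A1 assay (Kincaid–Manganiello method, modified), at 0.5 U enzyme per sample. Compounds tested at a single concentration 10-fold above their PDE5A1 IC50. Mean ± SD of at least two experiments in triplicate.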

[5] = species on record: Homo sapiens; assay: Selectivity ratio of IC50 for human cAMP-PDE to IC50 for human PDE5A1
Procedure, shortened: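 cAMP-PDE IC50 divided by PDE5A1 IC50. cAMP-PDE from human platelet lysate (64 µg protein/mL) with 0.5 µM cAMP/[3H]-cAMP, 5 min at 30 °C, at 1–250 µM. PDE5A1 was recombinant human full-length enzyme expressed in COS-7 cells. IC50s from sigmoidal fits.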

[6] = Inhibition of human platelet cAMP-specific phosphodiesterase
Procedure, shortened: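 Platelets from healthy volunteers' blood, pelleted by centrifugation at 4 °C, resuspended in 10 mM Tris/HCl pH 7.4 and lysed by three freeze–thaw cycles. Lysate (64 µg protein/mL) incubated 5 min at 30 °C with 0.5 µM cAMP plus [3H]-cAMP in 30 mM Tris-HCl pH 7.4, 4 mM MgCl2. Product converted with nucleotidase and separated on DEAE-Sephadex. [3H]-adenosine counted by scintillation. Tested at 1–250 µM, IC50 from sigmoidal fit. Mean ± SD of three experiments in triplicate.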

[7] = Cytotoxicity against human fibroblasts at 100 uM after 24 hrs by MTT assay; assay type: cell-based; conditions: fibroblast
Procedure, shortened: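 Human skin fibroblasts exposed 24 h to 0.25–100 µM in DMEM-F12 with 10% heat-inactivated FBS, 1% penicillin, 1% L-glutamine. Medium then replaced with MTT 0.5 mg/mL in PBS, 3 h at 37 °C. Formazan extracted with 2-propanol/DMSO (9:1), 15 min at 37 °C, absorbance read at 560 nm.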

[8] = biological target: T1, cGMP-specific 3',5'-cyclic phosphodiesterase; assay: Inhibition of human recombinant PDE5A1 expressed in COS7 cells at 10 uM; assay type: cell-based; conditions: COS-7
Procedure, shortened: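 Full-length human PDE5A1 cDNA expressed in COS-7 cells as the enzyme source. Activity measured by the Kincaid and Manganiello method with minor modifications. Individual compounds screened at a single 10 µM concentration; plant extracts at 50 µg/mL. Results are mean ± SD of at least two experiments in triplicate.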

T2 sequence (P51160 whole entry): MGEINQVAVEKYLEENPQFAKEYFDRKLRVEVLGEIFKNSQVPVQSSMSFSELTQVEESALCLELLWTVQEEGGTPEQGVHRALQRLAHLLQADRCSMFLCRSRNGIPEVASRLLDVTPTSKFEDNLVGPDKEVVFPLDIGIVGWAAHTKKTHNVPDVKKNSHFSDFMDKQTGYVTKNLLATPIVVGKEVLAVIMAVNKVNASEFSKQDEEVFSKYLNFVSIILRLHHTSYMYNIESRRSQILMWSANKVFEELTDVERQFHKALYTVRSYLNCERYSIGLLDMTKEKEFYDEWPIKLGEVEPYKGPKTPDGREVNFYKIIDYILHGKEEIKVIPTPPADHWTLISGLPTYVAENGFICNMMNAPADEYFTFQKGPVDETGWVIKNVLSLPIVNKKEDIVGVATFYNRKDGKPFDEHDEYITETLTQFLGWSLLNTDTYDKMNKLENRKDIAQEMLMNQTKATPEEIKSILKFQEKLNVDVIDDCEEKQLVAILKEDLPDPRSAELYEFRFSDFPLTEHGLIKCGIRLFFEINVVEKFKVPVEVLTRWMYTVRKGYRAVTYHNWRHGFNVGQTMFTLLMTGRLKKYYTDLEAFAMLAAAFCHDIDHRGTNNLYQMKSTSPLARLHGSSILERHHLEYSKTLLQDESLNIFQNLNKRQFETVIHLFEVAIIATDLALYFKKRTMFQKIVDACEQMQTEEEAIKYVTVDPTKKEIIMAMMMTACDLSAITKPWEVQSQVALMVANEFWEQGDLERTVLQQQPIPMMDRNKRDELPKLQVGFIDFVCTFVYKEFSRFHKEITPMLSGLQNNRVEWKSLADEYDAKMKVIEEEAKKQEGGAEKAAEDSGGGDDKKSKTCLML

For COc1ccc(-c2oc3c(CC=C(C)C)c(OCCO)cc(O)c3c(=O)c2OCCO)cc1, which IC50 [1] is on record?
Its IC50 is 0.074 µM.

What about the IC50 [2] of the same compound?
Its IC50 is 30.9 µM.

And the Ratio IC50 [3]?
The Ratio IC50 was 418.

And the Activity [4]?
Its Activity is “inactive”.

And the Ratio IC50 [5]?
The Ratio IC50 was 1300.

And the IC50 [6]?
Its IC50 is 96.3 µM.

What about the Activity [7] of the same compound?
Its Activity is “Non-toxic”.

With CCCc1nn(C)c2c(=O)[nH]c(-c3cc(S(=O)(=O)N4CCN(C)CC4)ccc3OCC)nc12 as the compound, how does the IC50 [6] read?
The IC50 was 27.5 µM.

With COc1ccc(-c2oc3c(CC=C(C)C)c(O)cc(O)c3c(=O)c2O[C@@H]2O[C@@H](C)[C@H](O)[C@@H](O)[C@H]2O)cc1 [ICARISIDE II] as the compound, how does the IC50 [1] read?
The IC50 was 0.16 µM.

For COc1ccc(-c2oc3c(CC=C(C)C)c(O)cc(O)c3c(=O)c2O[C@@H]2O[C@H](C)[C@@H](O)[C@H](O)[C@@H]2O)cc1, which Activity [4] is on record?
Its Activity is “inactive”.

Which results are given for COc1ccc(-c2oc3c(CC=C(C)C)c(OCCO)cc(O)c3c(=O)c2O[C@@H]2O[C@H](C)[C@@H](O)[C@H](O)[C@@H]2O)cc1?
IC50 [1]: 0.36 µM; inhibition [4]: 86%

Which IC50 [1] does the source give for CC(C)=CCc1c(O)cc(O)c2c1OC(c1ccc(O)cc1)CC2=O (centres undefined) [SOPHORAFLAVANONE B] here?
Its IC50 is 16.2 µM.

Which IC50 [1] does the source give for COc1ccc(-c2oc3c(CC=C(C)C)c(O)cc(O)c3c(=O)c2O)cc1 [ICARITIN] here?
Its IC50 is 2.2 µM.

What about the Activity [4] of the same compound?
Its Activity is “inactive”.

Which inhibition [8] does the source give for O=C1C[C@@H](c2ccc(O)cc2)Oc2cc(O)cc(O)c21 here?
Its inhibition is 6%.

For CC(C)=CCc1c(O)cc(O)c2c(=O)cc(-c3ccc(O)cc3)oc12, which IC50 [1] is on record?
Its IC50 is 1.29 µM.

With O=c1cc(-c2ccc(O)cc2)oc2cc(O)cc(O)c12 as the compound, how does the inhibition [8] read?
The inhibition was 12%.

Which inhibition [8] does the source give for O=c1c(O)c(-c2ccc(O)c(O)c2)oc2cc(O)cc(O)c12 here?
Its inhibition is 23%.

What does the source list for COc1ccc(-c2oc3c4c(cc(O)c3c(=O)c2O)OC(C)(C)CC4)cc1?
IC50 [1]: 45.5 µM; Activity [4]: inactive

Which results are given for COc1ccc(-c2oc3c(CC=C(C)C)c(O[C@@H]4O[C@H](CO)[C@@H](O)[C@H](O)[C@H]4O)cc(O)c3c(=O)c2O[C@@H]2O[C@@H](C)[C@H](O)[C@@H](O)[C@H]2O)cc1 [ICARIIN]?
IC50 [1]: 5.9 µM; inhibition [4]: 45%

Which IC50 [1] does the source give for CC(C)=CCc1c(O)cc(O)c2c(=O)c(O)c(-c3ccc(O)c(O)c3)oc12 here?
Its IC50 is 0.7 µM.

Reference: ChEMBL document CHEMBL1156665, “Potent inhibition of human phosphodiesterase-5 by icariin derivatives” (J Nat Prod, 2008)
